Results on 4 compounds are retold here after PMC3115441 (Chemical biology & drug design, 2011).

“Also recorded” adds a separate entry of the source. Where two headings read alike, the source gives them in different places. A value given as a limit tells only on which side of the number the result lay.

Data set [1] relates to MES-induced seizures. Kind of data set: Anticonvulsant protection test in rats. The data set is classed as in vivo. The note with it: 30 mg/kg. The procedure, abridged: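 Rats were dosed orally at 30 mg/kg in 0.04 ml/10 g. Corneal electrodes primed with 0.5% tetracaine HCl electrolyte delivered 60 Hz alternating current, 150 mA, for 0.2 s. Protection meant abolition of the hindlimb tonic extensor component of the seizure.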

Data set [2] deals with Metrazol-induced clonic seizures. The data set is described as follows: Subcutaneous Metrazol seizure threshold test. The conditions noted are these: for scMET (30) N/F, animals active over tested: 30 mg/kg; for scMET (100) N/F, animals active over tested: 100 mg/kg; for scMET (300) N/F, animals active over tested: 300 mg/kg. The data set is classed as in vivo, mice.
The target in data set [3] is Norepinephrine Transporter (NET) (Homo sapiens, UniProt P23975). Kind of data set: NIMH-PDSP radioligand binding, NET.
Sequence of Norepinephrine Transporter (NET) (P23975 whole entry): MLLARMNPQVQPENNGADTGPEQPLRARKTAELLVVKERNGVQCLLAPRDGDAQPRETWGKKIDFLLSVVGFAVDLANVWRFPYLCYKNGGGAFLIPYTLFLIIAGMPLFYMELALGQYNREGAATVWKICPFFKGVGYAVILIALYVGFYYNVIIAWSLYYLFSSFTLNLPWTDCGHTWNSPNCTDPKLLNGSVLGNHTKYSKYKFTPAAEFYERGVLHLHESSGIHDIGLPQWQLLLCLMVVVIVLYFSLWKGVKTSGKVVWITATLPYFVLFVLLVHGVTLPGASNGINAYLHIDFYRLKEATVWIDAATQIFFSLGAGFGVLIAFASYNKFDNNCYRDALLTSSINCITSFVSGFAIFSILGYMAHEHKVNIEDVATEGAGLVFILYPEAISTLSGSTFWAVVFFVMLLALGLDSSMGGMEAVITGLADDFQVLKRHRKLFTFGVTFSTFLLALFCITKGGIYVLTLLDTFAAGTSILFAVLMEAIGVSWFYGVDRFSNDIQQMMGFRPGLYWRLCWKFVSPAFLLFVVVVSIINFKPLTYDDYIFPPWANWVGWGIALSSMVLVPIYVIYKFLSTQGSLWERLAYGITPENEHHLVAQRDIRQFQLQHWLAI
For data set [4], the target named is Dopamine Transporter (DAT) (Homo sapiens, UniProt Q01959). Kind of data set: NIMH-PDSP radioligand binding, DAT.
Sequence of Dopamine Transporter (DAT) (Q01959 whole entry): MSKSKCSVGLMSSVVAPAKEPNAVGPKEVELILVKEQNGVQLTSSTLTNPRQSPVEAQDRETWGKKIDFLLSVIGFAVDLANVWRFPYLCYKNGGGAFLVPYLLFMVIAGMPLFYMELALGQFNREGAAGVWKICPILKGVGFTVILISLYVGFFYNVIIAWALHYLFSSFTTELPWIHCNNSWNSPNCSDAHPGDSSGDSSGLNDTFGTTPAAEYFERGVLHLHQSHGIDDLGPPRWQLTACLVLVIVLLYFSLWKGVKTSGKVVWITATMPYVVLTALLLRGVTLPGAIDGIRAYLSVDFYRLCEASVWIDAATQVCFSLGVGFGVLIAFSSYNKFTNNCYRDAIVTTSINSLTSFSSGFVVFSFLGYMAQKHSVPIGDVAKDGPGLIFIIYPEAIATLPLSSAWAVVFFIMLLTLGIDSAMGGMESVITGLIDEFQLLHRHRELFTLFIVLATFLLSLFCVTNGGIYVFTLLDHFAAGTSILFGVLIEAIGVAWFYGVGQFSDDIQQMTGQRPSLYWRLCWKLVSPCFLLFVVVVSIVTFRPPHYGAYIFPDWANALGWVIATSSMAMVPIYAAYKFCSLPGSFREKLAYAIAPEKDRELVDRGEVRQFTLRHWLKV
The next data set deals with Dopamine 1 (D1) (Homo sapiens, UniProt P21728). The data set is described as follows: NIMH-PDSP radioligand binding, D1.
Sequence of Dopamine 1 (D1) (P21728 whole entry): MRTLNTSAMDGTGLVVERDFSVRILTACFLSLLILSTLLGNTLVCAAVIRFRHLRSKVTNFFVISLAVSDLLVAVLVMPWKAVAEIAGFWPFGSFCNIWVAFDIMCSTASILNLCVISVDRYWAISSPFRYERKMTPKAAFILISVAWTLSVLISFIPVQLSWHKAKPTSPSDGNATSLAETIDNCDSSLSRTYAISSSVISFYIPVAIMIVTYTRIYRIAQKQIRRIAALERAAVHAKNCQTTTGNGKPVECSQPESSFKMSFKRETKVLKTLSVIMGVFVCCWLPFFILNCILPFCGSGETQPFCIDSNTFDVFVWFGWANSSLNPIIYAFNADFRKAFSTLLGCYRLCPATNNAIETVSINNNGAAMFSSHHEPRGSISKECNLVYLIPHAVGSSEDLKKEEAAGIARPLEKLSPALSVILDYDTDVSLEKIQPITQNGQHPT
Another data set concerns 6HZ. Kind of data set: 6HZ test. Type of data set: in vivo. The note with it: 50 mg/kg, 0.5 h.
The test system of a further data set is rats. The data set is described as follows: Acute toxicity, minimal motor impairment in rats. Type of data set: in vivo. The conditions noted are these: 30 mg/kg.
The next data set has as its target Serotonin 2A (5-HT2A) (Homo sapiens, UniProt P28223). The data set is described as follows: NIMH-PDSP radioligand binding, 5-HT2A.
Data set [5] deals with Serotonin Transporter (SERT) (Homo sapiens, UniProt P31645). The data set is described as follows: NIMH-PDSP radioligand binding, SERT.
Sequence of Serotonin Transporter (SERT) (P31645 whole entry): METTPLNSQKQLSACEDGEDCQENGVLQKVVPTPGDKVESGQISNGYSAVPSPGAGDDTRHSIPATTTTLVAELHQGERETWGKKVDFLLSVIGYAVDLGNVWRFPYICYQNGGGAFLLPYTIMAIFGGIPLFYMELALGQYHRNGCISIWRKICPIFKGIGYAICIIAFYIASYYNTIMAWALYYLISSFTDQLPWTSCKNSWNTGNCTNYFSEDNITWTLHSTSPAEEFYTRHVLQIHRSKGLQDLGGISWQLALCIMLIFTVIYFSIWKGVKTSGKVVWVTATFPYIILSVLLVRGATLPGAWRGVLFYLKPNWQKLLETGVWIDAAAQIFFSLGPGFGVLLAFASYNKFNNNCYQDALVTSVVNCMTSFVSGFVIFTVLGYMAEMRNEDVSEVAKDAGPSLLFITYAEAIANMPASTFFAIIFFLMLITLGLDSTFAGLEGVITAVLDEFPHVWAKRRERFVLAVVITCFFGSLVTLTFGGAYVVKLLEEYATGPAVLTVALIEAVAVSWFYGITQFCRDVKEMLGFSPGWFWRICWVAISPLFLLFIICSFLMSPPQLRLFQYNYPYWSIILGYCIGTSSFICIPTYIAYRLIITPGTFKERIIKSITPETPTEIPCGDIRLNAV
In data set [6] the target is κ- opioid receptors (KOR) (Rattus norvegicus, UniProt P34975). Kind of data set: NIMH-PDSP radioligand binding, KOR.
Sequence of κ- opioid receptors (KOR) (P34975 whole entry): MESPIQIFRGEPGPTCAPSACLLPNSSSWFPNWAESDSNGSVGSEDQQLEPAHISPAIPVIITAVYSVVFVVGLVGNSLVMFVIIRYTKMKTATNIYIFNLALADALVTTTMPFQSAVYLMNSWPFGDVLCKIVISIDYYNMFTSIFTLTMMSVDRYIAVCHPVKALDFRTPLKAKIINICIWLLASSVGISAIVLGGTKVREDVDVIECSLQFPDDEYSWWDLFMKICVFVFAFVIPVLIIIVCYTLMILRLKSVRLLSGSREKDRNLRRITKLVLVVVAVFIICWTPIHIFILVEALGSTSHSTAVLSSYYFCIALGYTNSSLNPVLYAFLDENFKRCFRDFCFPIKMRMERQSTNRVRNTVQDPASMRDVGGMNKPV
The subject of data set [7] is PCP site of the NMDA receptor complex. The data set is described as follows: [3H]. The note with it: for % inhibition of 1 nM [3H] (+)-MK-801: compound at 10 μM (10,000 nM); for IC50: rat forebrain homogenate, 1 nM (+)-[3H]MK-801; for Ki: read-out: NMDA affinity Ki, calculated by Cheng and Prusoff equation. Type of data set: binding, rat. Put shortly: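 Washed rat forebrain homogenate (30 ug/mL protein) in 10 mM HEPES, pH 7.4, with 1 nM (+)-[3H]MK-801, 100 uM glutamate, 30 uM glycine and varied competitor concentrations. Nonspecific binding was set with 30 uM (+)-MK-801. Incubation ran 2 h at room temperature, then vacuum filtration onto GF/B filters, three buffer washes and scintillation counting.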

For a further data set, the target named is T1, Sigma2 (Rattus norvegicus, UniProt Q5U3Y7).
T1 sequence (Q5U3Y7 1-176): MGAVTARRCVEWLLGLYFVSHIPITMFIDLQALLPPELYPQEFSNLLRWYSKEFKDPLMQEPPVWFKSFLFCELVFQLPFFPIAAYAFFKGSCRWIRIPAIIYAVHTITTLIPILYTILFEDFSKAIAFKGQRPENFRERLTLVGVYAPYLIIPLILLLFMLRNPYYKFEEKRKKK
The data set is described as follows: NIMH-PDSP radioligand binding, Sigma-2.

In data set [8] the test system is MES-induced seizures. The data set is described as follows: Maximal electroshock. The data set is classed as in vivo, mice. The note with it: for MES (30) N/F, animals active over tested: 30 mg/kg i.p.; for MES (100) N/F, animals active over tested: 100 mg/kg i.p. The procedure, abridged: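 Mice received test compound i.p. at 30, 100 or 300 mg/kg in 0.01 ml/g and were tested at various intervals after dosing. Corneal electrodes primed with 0.5% tetracaine HCl electrolyte delivered 60 Hz alternating current, 50 mA, for 0.2 s. An animal counted as protected when the hindlimb tonic extensor component was abolished. Results are scored as animals protected over tested.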
For orientation: In the maximal electroshock model the usual endpoint is tonic extension of the hind limbs.

A further data set has as its target Sigma1 (Rattus norvegicus, UniProt Q9R0C9). Kind of data set: NIMH-PDSP radioligand binding, Sigma-1.
The target in data set [9] is μ- opioid receptors (MOR) (Homo sapiens, UniProt P35372). The data set is described as follows: NIMH-PDSP radioligand binding, MOR.
Sequence of μ- opioid receptors (MOR) (P35372 whole entry): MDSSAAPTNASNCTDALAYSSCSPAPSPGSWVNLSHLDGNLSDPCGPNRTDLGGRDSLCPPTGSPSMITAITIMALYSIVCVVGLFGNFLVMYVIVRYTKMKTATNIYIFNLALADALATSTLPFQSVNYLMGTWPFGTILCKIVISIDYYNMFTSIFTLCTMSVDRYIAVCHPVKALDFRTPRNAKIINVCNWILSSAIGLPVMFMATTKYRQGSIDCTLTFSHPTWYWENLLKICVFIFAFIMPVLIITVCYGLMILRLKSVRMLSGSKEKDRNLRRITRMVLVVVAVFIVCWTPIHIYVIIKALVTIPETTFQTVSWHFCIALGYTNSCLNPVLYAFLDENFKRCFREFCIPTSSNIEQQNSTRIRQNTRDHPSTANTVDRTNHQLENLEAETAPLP
The test system of a further data set is mice. Kind of data set: Acute toxicity, minimal motor impairment. The data set is classed as in vivo. The note with it: for TOX (30) N/F, animals toxic over tested: 30 mg/kg.
The target of the next data set is Dopamine 2 (D2) (Homo sapiens, UniProt P14416). Kind of data set: NIMH-PDSP radioligand binding, D2.
Sequence of Dopamine 2 (D2) (P14416 whole entry): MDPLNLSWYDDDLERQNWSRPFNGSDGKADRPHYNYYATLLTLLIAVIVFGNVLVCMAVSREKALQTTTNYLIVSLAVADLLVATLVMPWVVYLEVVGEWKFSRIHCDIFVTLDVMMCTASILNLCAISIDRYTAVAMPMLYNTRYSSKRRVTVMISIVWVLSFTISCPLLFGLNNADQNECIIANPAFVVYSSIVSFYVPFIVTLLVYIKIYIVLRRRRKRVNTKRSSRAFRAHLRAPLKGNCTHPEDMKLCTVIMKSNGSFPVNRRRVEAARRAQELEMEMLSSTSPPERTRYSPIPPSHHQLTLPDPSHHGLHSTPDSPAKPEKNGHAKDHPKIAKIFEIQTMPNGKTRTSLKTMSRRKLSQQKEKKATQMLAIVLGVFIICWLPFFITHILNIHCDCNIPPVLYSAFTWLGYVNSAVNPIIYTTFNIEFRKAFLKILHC
The test system of data set [10] is PCP site of the NMDA receptor complex. The conditions noted are these: ref [39], [40]; cited from earlier work.
The mark [11] stands for this setting: read-out: NET binding affinity, Human Cloned, hot ligand Nisoxetine.
[12] abbreviates: read-out: DAT binding affinity, Human Cloned, hot ligand WIN35428.
[13] abbreviates: read-out: D1 binding affinity, Human Cloned, hot ligand SCH23390.
The mark [14] stands for this setting: read-out: 5HT2A binding affinity, Human Cloned, hot ligand Ketanserin.
[15] abbreviates: read-out: SERT binding affinity, Human Cloned, hot ligand Citalopram.
The mark [16] stands for this setting: read-out: KOR binding affinity, Rat Cloned, hot ligand U69593.
Setting [17] is: read-out: Sigma 2 binding affinity, Rat C12, hot ligand DTG.
The mark [18] stands for this setting: read-out: Sigma 1 binding affinity, Rat Brain, hot ligand Pentazocine(+).
Setting [19] is: read-out: MOR binding affinity, Human Cloned, hot ligand DAMGO.
The mark [20] stands for this setting: read-out: D2 binding affinity, Human Cloned, hot ligand N-Methylspiperone.

Sequence of Serotonin 2A (5-HT2A) (P28223 whole entry): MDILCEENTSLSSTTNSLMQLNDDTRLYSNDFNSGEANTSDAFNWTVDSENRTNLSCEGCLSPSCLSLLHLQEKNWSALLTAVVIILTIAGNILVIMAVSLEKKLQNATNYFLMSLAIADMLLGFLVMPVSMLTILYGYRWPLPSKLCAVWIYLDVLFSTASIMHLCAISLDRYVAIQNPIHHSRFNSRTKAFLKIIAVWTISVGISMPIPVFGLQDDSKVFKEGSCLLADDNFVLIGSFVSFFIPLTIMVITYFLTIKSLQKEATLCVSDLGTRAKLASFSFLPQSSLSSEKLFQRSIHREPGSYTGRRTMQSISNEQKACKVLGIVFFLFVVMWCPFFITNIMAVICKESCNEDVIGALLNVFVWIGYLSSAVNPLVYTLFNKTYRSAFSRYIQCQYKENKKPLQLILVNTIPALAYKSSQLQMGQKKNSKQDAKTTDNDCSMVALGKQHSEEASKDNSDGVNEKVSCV
Sequence of Sigma1 (Q9R0C9 whole entry): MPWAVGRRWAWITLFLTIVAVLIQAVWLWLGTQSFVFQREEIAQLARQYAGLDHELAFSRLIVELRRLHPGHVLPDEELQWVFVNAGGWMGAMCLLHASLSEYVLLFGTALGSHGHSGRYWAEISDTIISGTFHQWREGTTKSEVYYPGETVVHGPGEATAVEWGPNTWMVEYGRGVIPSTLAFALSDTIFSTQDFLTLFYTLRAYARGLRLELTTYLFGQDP

On to `Fc1ccc(C2(NCCN3CCCCC3)CC3CCC2C3)cc1` (stereo not shown) [Compound 5b], for which, in the data set with MES-induced seizures [1], the “protection in rats (in words)” value is “did not display any protection”. Further, the “scMET (30) N/F, animals active over tested” value (“scMET (30) N/F … over tested” for short) in data set [2] (0.5 h) and in [2] (4.0 h) was 0/1 0/1 throughout. Further, the “scMET (100) N/F, animals active over tested” value (“scMET (100) N/F … over tested” for short) in data set [2] (0.5 h) and in data set [2] (4.0 h) was 0/1 0/1 throughout. Further, the Ki in data set [3] (setting [11]) was over 10 µM; in data set [4] (setting [12]), 1.23 µM; on Dopamine 1 (D1) (setting [13]), over 10 µM; on Serotonin 2A (5-HT2A) (setting [14]) it was 8.82 µM; in [5] (setting [15]) it was over 10 µM; in data set [6] (setting [16]), 3.55 µM. In addition, the Ki (at Sigma2 (setting [17]); at Sigma1 (setting [18]); in data set [9] (setting [19]); at Dopamine 2 (D2) (setting [20])) was over 10 µM each time. The “6HZ (50), animals active over tested” value with 6HZ is 0/4. The “toxicity in rats (in words)” value in the data set with rats is on record as “did not display any protection or toxicity”. In addition, the “affinity for NMDA (in words)” value in [7] is reported as “did not exhibit significant affinity”. Also, the “MES (30) N/F, animals active over tested” value in the data set with MES-induced seizures [8] (0.5 h) and in the data set on MES-induced seizures [8] (4.0 h) was 0/1 0/1 each time. The “MES (100) N/F, animals active over tested” value (from here on “MES (100) N/F … over tested”) is given as 2/3 in the data set with MES-induced seizures [8] (0.5 h) and 0/3 with MES-induced seizures [8] (4.0 h). Further, the “MES neuroprotective activity (in words)” value in the data set on MES-induced seizures [8] (mouse, in vivo) is “displayed MES neuroprotective activity”. The TOX comments result with mice (50 mg/kg, 0.25 h) is on record as “Clonic seizures”; in the data set on mice (100 mg/kg, 0.5 h) it was “Clonic seizures”; with mice (300 mg/kg, 0.5 h) it was “Death”. The “TOX (30) N/F, animals toxic over tested” value in the data set with mice (rotorod, 0.5 h) is 0/4; in the data set on mice (rotorod, 4.0 h) it was 0/2. Moreover, the “TOX (65) N/F, animals toxic over tested” value with mice (rotorod, 65 mg/kg, 0.5 h) is 2/4. The “TOX (100) N/F, animals toxic over tested” value in the data set with mice (rotorod, 100 mg/kg, 0.5 h) is 3/8; in the data set with mice (rotorod, 100 mg/kg, 4.0 h) it was 0/4. Moreover, the “TOX (300) N/F, animals toxic over tested” value in the data set on mice (rotorod, 300 mg/kg, 0.5 h) is reported as 4/4 /.
One may read the IC50 as the concentration that gives 50% inhibition. As to `c1ccc(C2(NCCN3CCCC3)CC3CCC2C3)cc1` (stereo not shown) [Compound 5e, 2-Phenyl-N-(2-(pyrrolidin-1-yl)ethyl) bicyclo[2.2.1]heptan-2-amine], the “scMET (30) N/F … over tested” value in data set [2] (0.5 h) and in data set [2] (4.0 h) was 0/1 0/1 each time. In addition, the “scMET (100) N/F … over tested” value in data set [2] (0.5 h) and in data set [2] (4.0 h) was 0/1 0/1 throughout. The results for the “scMET (300) N/F, animals active over tested” value in data set [2] (0.5 h) and in [2] (4.0 h) were 0/1 and 0/0, respectively. The Ki in data set [3] is over 10 µM; in data set [4], 3.62 µM; on Dopamine 1 (D1), over 10 µM; on Serotonin 2A (5-HT2A) it was over 10 µM; in data set [5], over 10 µM; in data set [6], 4.51 µM. Further, the Ki in data set [7] was 5.67 µM; at Sigma2 it was over 10 µM; on Sigma1, over 10 µM; in data set [9], over 10 µM; on Dopamine 2 (D2) it was over 10 µM. In addition, the “% inhibition of 1 nM [3H] (+)-MK-801” value in [7] was “greater than 90%”. For the same compound, the IC50 in data set [7] is 8.48 ± 3.11 µM. For the same compound, the “MES (30) N/F, animals active over tested” value in the data set with MES-induced seizures [8] (0.5 h) and in the data set with MES-induced seizures [8] (4.0 h) was 0/1 0/1 in each case. For the same compound, in the data set on MES-induced seizures [8] (100 mg/kg), the “MES protection (in words)” value is reported as “all protective in the MES test at the dose of 100 mg/kg except for compound 5e”. Besides, the “MES (100) N/F … over tested” value with MES-induced seizures [8] (0.5 h) and in the data set on MES-induced seizures [8] (4.0 h) was 0/3 0/3 throughout. Moreover, in the data set on mice (300 mg/kg, 0.5 h), the TOX comments result was “Diarrhea; also recorded: Unable to grasp rotorod; also recorded: Death”. In addition, the “TOX (30) N/F, animals toxic over tested” value with mice (rotorod, 0.5 h) is recorded as 0/4; in the data set with mice (rotorod, 4.0 h) it was 0/2. Also, the “TOX (100) N/F, animals toxic over tested” value is 0/8 in the data set on mice (rotorod, 100 mg/kg, 0.5 h) and 0/4 in the data set on mice (rotorod, 100 mg/kg, 4.0 h). Besides, the “TOX (300) N/F, animals toxic over tested” value in the data set on mice (rotorod, 300 mg/kg, 0.5 h) is 4/4 /.
As for `Fc1ccc(C2(NCCN3CCCC3)CC3CCC2C3)cc1` (stereo not shown) [Compound 5f], the “scMET (30) N/F … over tested” value in [2] (0.5 h) and in data set [2] (4.0 h) was 0/1 0/1 in each case. In addition, the “scMET (100) N/F … over tested” value in [2] (0.5 h) and in data set [2] (4.0 h) was 0/1 0/1 throughout. For the same compound, the Ki was over 10 µM in data set [3] (setting [11]); 0.226 µM in [4] (setting [12]); over 10 µM on Dopamine 1 (D1) (setting [13]); over 10 µM on Serotonin 2A (5-HT2A) (setting [14]); 4.61 µM in data set [5] (setting [15]); 2.11 µM in [6] (setting [16]). Moreover, the Ki in [7] is 5.82 µM; at Sigma2 (setting [17]), over 10 µM; on Sigma1 (setting [18]), over 10 µM; in [9] (setting [19]), over 10 µM; on Dopamine 2 (D2) (setting [20]), over 10 µM. For the same compound, the “% inhibition of 1 nM [3H] (+)-MK-801” value in [7] is given as “greater than 90%”. Moreover, the IC50 in data set [7] is 8.66 ± 2.56 µM. The “MES (30) N/F, animals active over tested” value with MES-induced seizures [8] (0.5 h) and in the data set on MES-induced seizures [8] (4.0 h) was 0/1 0/1 each time. Also, the “MES (100) N/F … over tested” value in the data set on MES-induced seizures [8] (0.5 h) was 1/3; in the data set on MES-induced seizures [8] (4.0 h) it was 0/1. Moreover, the TOX comments entry is “Clonic seizures” in the data set on mice (100 mg/kg, 0.5 h) and “Death” in the data set on mice (300 mg/kg, 0.5 h). In addition, the “TOX (30) N/F, animals toxic over tested” value is recorded as 0/4 in the data set on mice (rotorod, 0.5 h) and 0/2 in the data set on mice (rotorod, 4.0 h). Moreover, the “TOX (100) N/F, animals toxic over tested” value with mice (rotorod, 100 mg/kg, 0.5 h) is on record as 5/8; in the data set on mice (rotorod, 100 mg/kg, 4.0 h) it was 0/4. Besides, the “TOX (300) N/F, animals toxic over tested” value with mice (rotorod, 300 mg/kg, 0.5 h) is 4/4 /.
Consider `CN1CC[C@@]23CCCC[C@@H]2[C@@H]1Cc1ccc(O)cc13` [DX, dextrophan], for which the “activity / affinity at NMDA (in words)” value in data set [10] is reported as “μM affinity”.
